Data published in article PMC6402190 (Clinical and Translational Science, 2017).
Entries after “also recorded” stand apart in the source; their conditions may differ. Read-outs that look alike come from different tables or passages of the source.

Columns and labels:
[1] = type: in vivo, human (healthy women)
[2] = Safety: treatment emergent adverse events, laboratory, vital signs, ECG; type: in vivo, human (healthy women); conditions: for Dose-dependent AEs or clinically significant findings in safety laboratory values, vital signs, ECG parameters: any of the dose groups
Method in brief: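 Subjects were healthy women, aged 18–45 years, with BMI 18.0–28.0 kg/m². Part A gave single escalating i.v. doses (6 active, 2 placebo per cohort). Part B gave 240 mg i.v. on day 1 and once daily on days 8–14 (8 active, 4 placebo). AEs were categorized by nature, frequency, duration, severity, investigator-assessed causality and dose-dependence. Clinical laboratory, blood pressure, heart rate and 12-lead/Holter ECG were also recorded. Summaries are descriptive.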

[3] = Local tolerability: VAS assessment of pain at infusion site; type: in vivo, human (healthy women)
Method in brief: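 Healthy women, aged 18–45 years, received single i.v. doses of HPβCD-formulated test compound (60-min infusion in 0.9% saline) or placebo. Pain was self-rated on a 100-mm line (0 = no pain, 100 = unbearable). Read-outs were maximum increase from baseline and area under the VAS-time curve.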

[4] = Local tolerability: Visual Infusion Phlebitis; type: in vivo, human (healthy women)
Method in brief: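 The investigator scored the infusion site on the Visual Infusion Phlebitis scale, from 0 (no signs) to 5 (advanced thrombophlebitis). Subjects were healthy women given a single i.v. infusion of test compound or placebo. Scoring was done on day 1 predose after catheter placement, at 0.5, 1, 2, 3, 4, 6, 8, 12, 24, 48 and 72 h postdose, and at the post-trial exam.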

[5] = Local tolerability: ultrasound of the arm veins; type: in vivo, human (healthy women)
Method in brief: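 Arm veins were examined by ultrasound in healthy women. In the multiple-dose phase of part B, subjects had once-daily 30-min i.v. infusions of 240 mg test compound or placebo on days 8–14. Scans were done at readmission on day 7 and predose on days 9–14. After the day-14 dose they were repeated at 24, 48 and 72 h and at the final exam.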

[6] = part A, single 120 mg i.v., 30-min infusion, N=6, mean ± SD
[7] = part A, single 240 mg i.v., 30-min infusion, N=6, mean ± SD
[8] = part A, single 480 mg i.v., 60-min infusion, N=6, mean ± SD
[9] = part A, single 720 mg i.v., 60-min infusion, N=6, mean ± SD
[10] = part A, single 960 mg i.v., 60-min infusion, N=6, mean ± SD
[11] = part B, single 240 mg i.v. day 1, 30-min infusion, N=8, mean ± SD
[12] = part A, letermovir total (N=30)
[13] = part B, multiple-dose letermovir
[14] = part A, single dose 120 mg (N=6)
[15] = part A, single dose 120 mg (N=6), listed as letermovir
[16] = part A, single dose 240 mg (N=6)
[17] = part A, single dose 480 mg (N=6)
[18] = part A, single dose 720 mg (N=6)
[19] = part A, single dose 960 mg (N=6)
[20] = part A, single dose, letermovir total (N=30)
[21] = part B, multiple dose 240 mg (No. 5)
[22] = part B, multiple dose 240 mg (No. 6)
[23] = part B, single dose 240 mg (N=8)

AUC(0-inf) ([1]; female, human, plasma, intravenous, 240 mg, AUC0–∞ after a single dose, part B, 240 mg single dose): 27500 ng·h/mL
AUC ([1]; female, human, plasma, intravenous, 240 mg, AUCτ,ss, part B, 240 mg q.d., steady state): 33600 ng·h/mL
Tmax ([1]; female, human, plasma, iv, 120 mg): 0.5 h
Tmax ([1]; female, human, plasma, iv, 240 mg): 0.5 h
Tmax ([1]; female, human, plasma, iv, 480 mg): 1 h
Tmax ([1]; female, human, plasma, iv, 720 mg): 1 h
Tmax ([1]; female, human, plasma, iv, 960 mg): 1 h
AUC0–last/D [1, 6]: 0.11 ± 0.03 µg·h/mL/mg
AUC0–∞/D [1, 6]: 0.11 ± 0.03 µg·h/mL/mg
Cmax/D [1, 6]: 0.06 ± 0.01 µg/mL/mg
AUC0–last/D [1, 7]: 0.14 ± 0.04 µg·h/mL/mg
AUC0–∞/D [1, 7]: 0.14 ± 0.04 µg·h/mL/mg
Cmax/D [1, 7]: 0.07 ± 0.01 µg/mL/mg
AUC0–last/D [1, 8]: 0.22 ± 0.04 µg·h/mL/mg
AUC0–∞/D [1, 8]: 0.22 ± 0.04 µg·h/mL/mg
Cmax/D [1, 8]: 0.06 ± 0.01 µg/mL/mg
AUC0–last/D [1, 9]: 0.23 ± 0.03 µg·h/mL/mg
AUC0–∞/D [1, 9]: 0.23 ± 0.03 µg·h/mL/mg
Cmax/D [1, 9]: 0.05 ± 0.00 µg/mL/mg
AUC0–last/D [1, 10]: 0.26 ± 0.06 µg·h/mL/mg
AUC0–∞/D [1, 10]: 0.26 ± 0.06 µg·h/mL/mg
Cmax/D [1, 10]: 0.06 ± 0.01 µg/mL/mg
Tmax ([1]; part B, 240 mg q.d. i.v. day 14, 30-min infusion, N=5, median (minimum-maximum)): 0.50 (0.50–0.50) h
C0h (pre-dose analyte concentration) ([1]; part B, 240 mg q.d. i.v. day 14, N=5, mean ± SD): 193.2 ± 86.23 ng/mL
AUC0–last/D [1, 11]: 0.12 ± 0.02 µg·h/mL/mg
AUC0–∞/D [1, 11]: 0.13 ± 0.02 µg·h/mL/mg
Cmax/D [1, 11]: 0.06 ± 0.01 µg/mL/mg
Tmax ([1]; part B, single 240 mg i.v. day 1, 30-min infusion, N=8, median (minimum-maximum)): 0.50 (0.50–0.50) h
Increase in exposure on dose-doubling ([1]; single i.v. doses 120–960 mg): threefold
SMILES: COc1cccc(N2CCN(C3=Nc4c(F)cccc4[C@H](CC(=O)O)N3c3cc(C(F)(F)F)ccc3OC)CC2)c1 [Letermovir]
Dose proportionality of Cmax ([1]; single i.v. doses 120–960 mg): dose‐proportional increase; also recorded: approximately proportionally to the dose
Dose proportionality of total exposure AUC0–∞ (AUC0–last) ([1]; single i.v. doses 120–960 mg): slightly more‐than‐dose‐proportional increase; also recorded: more than dose proportional
Dose-dependent AEs or clinically significant findings in safety laboratory values, vital signs, ECG parameters [2]: No clinically significant findings
Dose-dependent AEs or clinically significant findings in safety laboratory values, vital signs, ECG parameters ([2]; listed as letermovir): No dose‐dependent AEs or clinically significant findings
Subjects with mild or moderate TEAEs ([2]; part A): 17 subjects
TEAE Vessel puncture site hematoma [2, 12]: 2 No. of subjects
TEAE Vessel puncture site pain [2, 12]: 4 No. of subjects
TEAE Vessel puncture site reaction [2, 12]: 2 No. of subjects
Treatment-related AE headache ([2]; part A, single-dose letermovir): 2 subjects
Treatment-related AE nausea ([2]; part A, single-dose letermovir): 2 subjects
Treatment-related AE vomiting ([2]; part A, single-dose letermovir): 2 subjects
Subjects reporting TEAEs ([2]; part A, single-dose letermovir (18/30)): 60%
Subjects reporting AEs possibly or probably related to treatment ([2]; part A, single-dose letermovir (eight subjects)): 26.7%
Subjects with mild or moderate TEAEs ([2]; part B): 6 subjects
Subjects reporting TEAEs ([2]; part B, letermovir (6/8)): 75%
Subjects with treatment-related AEs [2, 13]: five
Treatment-related AE dizziness [2, 13]: 2 subjects
Treatment-related AE headache [2, 13]: 2 subjects
General tolerability ([2]; single doses up to 960 mg and multiple once-daily 240 mg i.v.): generally safe and well tolerated
Discontinuations due to AEs ([2]; throughout the study): no discontinuations due to AEs
AUC (increase from baseline) of VAS-time curve, Mean (SD) [3, 14]: 2.74 (6.55) h*mm VAS
AUC (increase from baseline) of VAS-time curve, Median [3, 14]: 0.00 h*mm VAS
AUC (increase from baseline) of VAS-time curve, Range [3, 14]: 0.00–16.10 h*mm VAS
VAS maximum increase from baseline, Mean (SD) [3, 14]: 1.17 (2.40) mm VAS
VAS maximum increase from baseline, Median [3, 14]: 0.00 mm VAS
VAS maximum increase from baseline, Range [3, 14]: 0.00–6.00 mm VAS
AUC (increase from baseline) of VAS-time curve, Mean (SD) [3, 15]: 2.74 h*mm VAS
VAS maximum increase from baseline, Mean (SD) [3, 15]: 1.17 mm VAS
AUC (increase from baseline) of VAS-time curve, Mean (SD) [3, 16]: 0.83 (0.61) h*mm VAS
AUC (increase from baseline) of VAS-time curve, Median [3, 16]: 0.83 h*mm VAS
AUC (increase from baseline) of VAS-time curve, Range [3, 16]: 0.00–1.67 h*mm VAS
VAS maximum increase from baseline, Mean (SD) [3, 16]: 1.17 (0.75) mm VAS
VAS maximum increase from baseline, Median [3, 16]: 1.00 mm VAS
VAS maximum increase from baseline, Range [3, 16]: 0.00–2.00 mm VAS
AUC (increase from baseline) of VAS-time curve, Mean (SD) [3, 17]: 0.24 (0.42) h*mm VAS
AUC (increase from baseline) of VAS-time curve, Median [3, 17]: 0.00 h*mm VAS
AUC (increase from baseline) of VAS-time curve, Range [3, 17]: 0.00–1.02 h*mm VAS
VAS maximum increase from baseline, Mean (SD) [3, 17]: 0.5 (0.84) mm VAS
VAS maximum increase from baseline, Median [3, 17]: 0.00 mm VAS
VAS maximum increase from baseline, Range [3, 17]: 0.00–2.00 mm VAS
AUC (increase from baseline) of VAS-time curve, Mean (SD) [3, 18]: 0.39 (0.95) h*mm VAS
AUC (increase from baseline) of VAS-time curve, Median [3, 18]: 0.00 h*mm VAS
AUC (increase from baseline) of VAS-time curve, Range [3, 18]: 0.00–2.33 h*mm VAS
VAS maximum increase from baseline, Mean (SD) [3, 18]: 0.17 (0.41) mm VAS
VAS maximum increase from baseline, Median [3, 18]: 0.00 mm VAS
VAS maximum increase from baseline, Range [3, 18]: 0.00–1.00 mm VAS
VAS maximum increase from baseline, Mean (SD) ([3]; part A, single dose 720 mg (N=6), listed as letermovir): 0.17 mm VAS
AUC (increase from baseline) of VAS-time curve, Mean (SD) [3, 19]: 0.26 (0.64) h*mm VAS
AUC (increase from baseline) of VAS-time curve, Median [3, 19]: 0.00 h*mm VAS
AUC (increase from baseline) of VAS-time curve, Range [3, 19]: 0.00–1.57 h*mm VAS
VAS maximum increase from baseline, Mean (SD) [3, 19]: 0.67 (1.63) mm VAS
VAS maximum increase from baseline, Median [3, 19]: 0.00 mm VAS
VAS maximum increase from baseline, Range [3, 19]: 0.00–4.00 mm VAS
AUC (increase from baseline) of VAS-time curve, Mean (SD) [3, 20]: 0.89 (2.94) h*mm VAS
AUC (increase from baseline) of VAS-time curve, Median [3, 20]: 0.00 h*mm VAS
AUC (increase from baseline) of VAS-time curve, Range [3, 20]: 0.00–16.10 h*mm VAS
VAS maximum increase from baseline, Mean (SD) [3, 20]: 0.73 (1.36) mm VAS
VAS maximum increase from baseline, Median [3, 20]: 0.00 mm VAS
VAS maximum increase from baseline, Range [3, 20]: 0.00–6.00 mm VAS
VAS maximum increase from baseline, Mean (SD) ([3]; part A, single dose, letermovir total (N=30), listed as letermovir): 0.73 mm VAS
AUC (increase from baseline) of VAS-time curve, Mean (SD) [3, 21]: 24.58 (30.23) h*mm VAS
AUC (increase from baseline) of VAS-time curve, Median [3, 21]: 23.95 h*mm VAS
AUC (increase from baseline) of VAS-time curve, Range [3, 21]: 0.00–74.33 h*mm VAS
VAS maximum increase from baseline, Mean (SD) [3, 22]: 0.83 (0.41) mm VAS
VAS maximum increase from baseline, Median [3, 22]: 1.00 mm VAS
VAS maximum increase from baseline, Range [3, 22]: 0.00–1.00 mm VAS
VAS maximum increase from baseline, Mean (SD) ([3]; part B, multiple dose 240 mg (No. 6), listed as letermovir): 0.83 mm VAS
AUC (increase from baseline) of VAS-time curve, Mean (SD) [3, 23]: 0.00 h*mm VAS
AUC (increase from baseline) of VAS-time curve, Median [3, 23]: 0.00 h*mm VAS
AUC (increase from baseline) of VAS-time curve, Range [3, 23]: 0.00 h*mm VAS
VAS maximum increase from baseline, Mean (SD) [3, 23]: 0.00 mm VAS
VAS maximum increase from baseline, Median [3, 23]: 0.00 mm VAS
VAS maximum increase from baseline, Range [3, 23]: 0.00 mm VAS
VIP score ([4]; part A, one subject of 120 mg group, 4 h postinfusion, scale 0–5): 2
VIP score ([4]; part A, one subject treated with 240 mg, 24 h postinfusion, scale 0–5): 1
VIP score ([4]; part A, same subject of 120 mg group, 72 h postinfusion, scale 0–5): 1
VIP score ([4]; part B, one letermovir-treated subject, predose day 14 until 72 h postdose): 1
VIP score ([4]; part B, throughout the study, all participants except one): 0
Ultrasound finding in infusion site arm ([5]; part A, one subject in letermovir-treated group, at follow-up): NCS abnormal finding
Ultrasound finding in infusion site arm ([5]; part B): no abnormal findings
